Laboratory results: ChEMBL document CHEMBL3228033, “Cyclic amidine inhibitors of indolamine N-methyltransferase” (J Med Chem, 1979)

What follows are compounds tested against Indolethylamine N-methyltransferase (Homo sapiens, UniProt O95050) (assay: Inhibition of human lung INMT using N-methyltryptamine as substrate after 90 mins by liquid scintillation counting in presence of S-methyl-[14C]adenosylmethionine).
Sequence of Indolethylamine N-methyltransferase (Homo sapiens, UniProt O95050) (O95050 whole entry): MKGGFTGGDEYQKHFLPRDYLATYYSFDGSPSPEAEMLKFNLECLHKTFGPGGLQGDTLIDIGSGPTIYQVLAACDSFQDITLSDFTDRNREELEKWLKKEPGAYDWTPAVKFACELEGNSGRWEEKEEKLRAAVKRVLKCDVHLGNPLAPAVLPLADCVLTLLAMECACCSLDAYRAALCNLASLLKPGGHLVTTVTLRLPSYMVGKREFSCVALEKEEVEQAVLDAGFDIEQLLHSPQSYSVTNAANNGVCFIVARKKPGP
Work on `C1CCC2=NCCCN2CC1` yielded an IC50 of 25.7 µM.
`C1CCN2CCCC2=NC1` gave an IC50 of 852 µM.
With `Cn1cc(C(F)(F)F)sc1=N` the IC50 was greater than 86.6 µM.

Each compound was assayed on Oryctolagus cuniculus (assay: In vivo inhibition of New Zealand white rabbit INMT-mediated [14C]NMT to [14C]DMT conversion in brain at 0.5 %, po in drinking water for 5 days).
Assay type: functional
In short: (§1)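 Male NZW rabbits (400-500 g), three per group, given 0.5% (v/v) in drinking water for 5 days; controls water. Day 5: pheniprazine 5 mg/kg iv, then 6 h later 25 µCi (0.5 mg) [14C]NMT iv. After 5 min, decapitation; lung and brain frozen in liquid nitrogen. [14C]DMT counted as cpm/g tissue. Values are means of three animals, with Student's t test.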
`C1CN2CCSCC2=N1.O=C(O)/C=C/C(=O)O` was tested, and the “inhibition (INH)” value was 57%.

Each compound was assayed on Oryctolagus cuniculus (assay: In vivo inhibition of New Zealand white rabbit lung INMT at 0.02 %, po in drinking water for 12 days).
Assay type: functional
In short: (§2)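 Male NZW rabbits, three per group, received compound in drinking water (pH 7) throughout, with water for controls. Afterwards decapitated and bled out. Crude lung INMT (54 000g supernatant) assayed by the standard in vitro [14C]SAM/NMT method. Activity taken as cpm/mg protein after 1 h at 37 °C, read in the toluene-isoamyl alcohol phase. Means ± SEM.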
In the case of `CN1CCSC1=N.I`, the “inhibition (INH)” value is reported as 76%.

These compounds were tested on Oryctolagus cuniculus (assay: In vivo inhibition of New Zealand white rabbit lung INMT at 0.5 %, po in drinking water for 5 days).
Assay type: functional
In short: as §2
With `C1CN2CCSCC2=N1.O=C(O)/C=C/C(=O)O` the “inhibition (INH)” value was 75%.

What follows are compounds tested against Indolethylamine N-methyltransferase (Oryctolagus cuniculus, UniProt O97972) (assay: Inhibition of New Zealand white rabbit lung INMT using N-methyltryptamine as substrate after 60 to 90 mins by liquid scintillation counting in presence of S-methyl-[14C]adenosylmethionine).
Sequence of Indolethylamine N-methyltransferase (Oryctolagus cuniculus, UniProt O97972) (O97972 whole entry): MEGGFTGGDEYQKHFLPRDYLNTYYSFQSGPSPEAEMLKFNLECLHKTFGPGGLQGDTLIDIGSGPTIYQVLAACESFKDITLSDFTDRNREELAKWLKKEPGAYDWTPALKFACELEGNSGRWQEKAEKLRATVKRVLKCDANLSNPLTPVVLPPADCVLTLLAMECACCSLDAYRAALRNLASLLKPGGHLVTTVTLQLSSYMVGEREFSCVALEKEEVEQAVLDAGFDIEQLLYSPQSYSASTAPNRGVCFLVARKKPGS
In short: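 Enzyme from male rabbit lung: homogenate in 0.15 M KCl with 10^-4 M DTT and EDTA, 50 000 g supernatant, 40-60% ammonium sulfate fraction dialysed (some runs further Sephadex G-150 purified). Incubation in potassium phosphate pH 7.9 with N-methyltryptamine and S-[methyl-14C]adenosylmethionine, test compound in water or 5% DMSO, 37 °C. Stopped with borate pH 10; 14C-DMT extracted into isoamyl alcohol.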
Work on `C1CCC2=NCCCN2CC1` yielded an IC50 of 8 µM.
`CC(C)CN1CCCC1=N` showed an IC50 of 19.4 µM.
`C1CN=C2CCCN2C1` was tested, and the IC50 was 1.67 µM.
`C1CCN2CCCC2=NC1` was tested, and the IC50 was 74.8 µM.
Work on `C1CCN2CCCN=C2C1` yielded an IC50 of 0.7 µM.
In the case of `CC1CC2=NCCCN2C1` (stereo not drawn), the IC50 is reported as 7 µM.
`CC1CCC2=NCCCN21` (stereo not drawn) showed an IC50 of 13.2 µM.
`C(=C1/CCC2=NCCCN21)/c1ccccc1` was tested, and the IC50 was 37.1 µM.
Work on `C=C1CN=C2CCCN2C1` yielded an IC50 of 43.3 µM.
With `ClC1CCCN2CCN=C12` (stereo not drawn) the IC50 was 52.2 µM.
With `C1CC2=NCCN2C1` the IC50 was 0.04 µM.
`CC1CC2=NCCN2C1` (stereo not drawn) gave an IC50 of 3.8 µM.
In the case of `CC1(C)CC2=NCCN2C1`, the IC50 is reported as 54.2 µM.
With `CC1CCC2=NCCN21` (stereo not drawn) the IC50 was 9.3 µM.
For `C1CCC2(CC1)CCC1=NCCN12`, the IC50 was 141 µM.
In the case of `c1ccc(C2CC3=NCCN3C2)cc1` (stereo not drawn), the IC50 is reported as greater than 330 µM.
`c1ccc(C2(c3ccccc3)CC3=NCCN3C2)cc1` showed an IC50 greater than 330 µM.
In the case of `c1cn2c(n1)CCC2`, the IC50 is reported as 83.1 µM.
With `c1ccc2c(c1)CN1CCN=C21` the IC50 was greater than 330 µM.
In the case of `c1ccc2c(c1)CC1C2CC2=NCCN21` (stereo not drawn), the IC50 is reported as 16.4 µM.
`C1CN2C(=N1)C1CC3CC(C1)CC2C3` was tested, and the IC50 was greater than 330 µM.
Work on `C1CCN2CCN=C2C1` yielded an IC50 of 0.17 µM.
`C1CN2CCOCC2=N1` was tested, and the IC50 was 13.8 µM.
In the case of `C1CN2CCSCC2=N1.O=C(O)/C=C/C(=O)O`, the IC50 is reported as 0.5 µM.
`CC1CN2CCN=C2CS1` (stereo not drawn) gave an IC50 of 30.3 µM.
`[O-][S+]1CCN2CCN=C2C1` (stereo not drawn) gave an IC50 of 3.6 µM.
In the case of `C1=CN2CCN=C2CS1`, the IC50 is reported as 18 µM.
In the case of `CC1=CSCC2=NCCN12`, the IC50 is reported as 45.4 µM.
`c1ccc2c(c1)SCC1=NCCN12` showed an IC50 greater than 330 µM.
`CN1CCSC1=N.I` was tested, and the IC50 was 0.8 µM.
`C/N=C1\SCCN1C` was tested, and the IC50 was 8.1 µM.
In the case of `CCN1CCSC1=N`, the IC50 is reported as 0.2 µM.
`C/N=C1/NCCS1` showed an IC50 of 7.7 µM.
`CCCN1CCSC1=N` gave an IC50 of 9.9 µM.
Work on `C=CCN1CCSC1=N` yielded an IC50 of 7.1 µM.
`C#CCN1CCSC1=N` gave an IC50 of 13.8 µM.
With `CNN1CCSC1=N` the IC50 was 1.5 µM.
`CC1CN(C)C(=N)S1` (stereo not drawn) was tested, and the IC50 was 7.9 µM.
For `Cn1ccsc1=N`, the IC50 was 2 µM.
With `Cn1cc(C(F)(F)F)sc1=N` the IC50 was greater than 88.6 µM.
For `C/N=c1\ccsn1C`, the IC50 was 6.9 µM.
In the case of `C/N=c1\cnsn1C`, the IC50 is reported as 5.2 µM.
`CN1CCOC1=N` showed an IC50 of 40 µM.
Compound `C/N=C1\CCCN1` has an IC50 of 27.1 µM.
`CN1CCCC1=N` showed an IC50 of 1.5 µM.
In the case of `CCN1CCCC1=N`, the IC50 is reported as 1.6 µM.
In the case of `N=C1CCCN1C1CC1`, the IC50 is reported as 67 µM.
With `CCOC(CN1CCCC1=N)OCC` the IC50 was greater than 106 µM.
`N=C1CCCN1CCc1ccccc1` gave an IC50 of 3720 µM.
Compound `CN1CCC/C1=N\CC(F)(F)F` has an IC50 greater than 92.6 µM.
In the case of `C/N=C1\CCCN1C`, the IC50 is reported as 31.2 µM.
For `CN1CCC/C1=N\C1CC1`, the IC50 was greater than 10.3 µM.
Compound `CN1CCSCC1=N` has an IC50 of 6.3 µM.
`CN1CCCSC1=N` showed an IC50 of 2 µM.
With `CCN1CCCSC1=N` the IC50 was 1.8 µM.
With `CN1C=CSCC1=N` the IC50 was 3 µM.
Compound `C/N=C1\CSC=CN1C` has an IC50 of 9.8 µM.
In the case of `CN1C=CCSC1=N`, the IC50 is reported as 2 µM.
For `Cn1ccccc1=N`, the IC50 was 1.6 µM.
Work on `C=CCn1ccccc1=N` yielded an IC50 of 1.58 µM.
Work on `N=c1ccccn1CC(F)(F)F` yielded an IC50 greater than 9.7 µM.
For `Cn1cccc/c1=N\CC(F)(F)F`, the IC50 was greater than 9.2 µM.
For `Cn1cccc/c1=N\CCO`, the IC50 was greater than 8.9 µM.
Work on `Cn1cccc/c1=N\C1CC1` yielded an IC50 greater than 10.1 µM.
With `Cn1cccc(C#N)c1=N` the IC50 was 179 µM.
In the case of `Cc1ccn(C)c(=N)c1`, the IC50 is reported as 2.8 µM.
`Cn1cc(F)ccc1=N` gave an IC50 of 69.8 µM.
Compound `Cn1c(F)cccc1=N` has an IC50 of 5.3 µM.
In the case of `C/N=c1\cccc(F)n1C`, the IC50 is reported as 74 µM.
`Cn1c(N)cccc1=N` was tested, and the IC50 was 6.2 µM.
`C/N=c1\cccc(NC)n1C` was tested, and the IC50 was 13.1 µM.
In the case of `CCOc1cccc(=N)n1C`, the IC50 is reported as greater than 10.3 µM.
With `CN1CCC=CC1=N` the IC50 was 0.9 µM.
In the case of `Cn1ccncc1=N`, the IC50 is reported as greater than 5260 µM.
`N#CCn1ccc(=N)cc1` showed an IC50 greater than 148 µM.
For `C[n+]1ccccc1CC#N`, the IC50 was greater than 11.7 µM.
With `Cc1cc(=N)sn1C` the IC50 was 19.6 µM.
In the case of `Cn1ccc(=N)cc1`, the IC50 is reported as 6.2 µM.
`C[N+]1=C2CCCN2CCC1` gave an IC50 of 38.7 µM.
`N=C1SCCN1Cc1ccncc1` was tested, and the IC50 was greater than 6.9 µM.
`NC1=NCCC1` showed an IC50 of 33.6 µM.

Each compound was assayed on Oryctolagus cuniculus (assay: In vivo inhibition of New Zealand white rabbit INMT-mediated [14C]NMT to [14C]DMT conversion in lung at 0.5 %, po in drinking water for 5 days).
Assay type: functional
In short: as §1
For `C1CN2CCSCC2=N1.O=C(O)/C=C/C(=O)O`, the “inhibition (INH)” value was 64%.
